Compounds with a hit are over-represented: about 2.6% of the library has one in this group of screens.
esBAF inh = inhibitors of esBAF chromatin remodeling in mouse ES cells. Bmi1-luciferase knock-in reporter, 24 h; 100% = twice the neutral-well signal. reporter increase, % at 12.5 µM. 350,000 compounds, 2% hits. AID 602393; in the data active = activation above about 40%; inconclusive = no clear call, values can overlap the other calls;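 also: 0% = median of the plate's neutral control wells and 100% = double that signal; a rise in the Bmi1 reporter signal indicates esBAF inhibition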
ARFGAP1 inh = inhibitors of rat ARFGAP1; Q62848; Arfgap1-stimulated ARF1 GTP hydrolysis, GDP FP detection; inhibition, % at 16.5 µM; 360,000 compounds, 0.26% hits;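 active = inhibition above a per-plate limit, mean inhibition of low control wells plus 3 SD, cut at about 25% in these data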;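 also: 0% = DMSO wells with enzyme and 100% = wells lacking Arfgap1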
Target sequence (Q62848 1-136 limits assumed): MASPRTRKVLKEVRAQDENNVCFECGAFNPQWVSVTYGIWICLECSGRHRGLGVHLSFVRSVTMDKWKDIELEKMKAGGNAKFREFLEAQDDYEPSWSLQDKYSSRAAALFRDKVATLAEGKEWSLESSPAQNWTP
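Replicates: Single well per compound | Assay system: Truncated rat Arfgap1 GAP domain | Control set: No-Arfgap1 wells (100%) versus DMSO full-reaction wells (0%) | Times: Enzyme reaction 120 min at 25 °C after 20 min preincubation | Reagent: Human ARF1(Δ1-17)-GTP substrate | Measured by: Tracer-displacement fluorescence polarization with EDTA stop, 620/688 nm | Measure: Percent inhibition of Arfgap1-stimulated GTP hydrolysis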
SMARCA2 activ = increases SMARCA2 function in MMTV reporter cells; MG213 cells, MMTV-luciferase reporter, dexamethasone, overnight; activation, % at 9.1 µM; 370,000 compounds, 1% hits; AID 652017; in the data active = activation above about 7.8%;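 also: 0% = vehicle wells and 100% = reference activator wells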
ASAP1 inh = ASAP1 ArfGAP inhibition; inhibition, % at 16.5 µM; ASAP1-stimulated ARF1 GTP hydrolysis, GDP FP detection; Q9ULH1; 360,000 compounds, 0.19% hits; in the data active = inhibition above about 25%;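 also: 0% = vehicle with enzyme and substrate and 100% = no enzyme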
* = called active by the depositor.

What do the screens show for `O=C(NCCc1cccs1)c1cccs1`?
esBAF inh: 61.0*; ARFGAP1 inh: -12.2; SMARCA2 activ: 3.0; ASAP1 inh: 8.7

How did Oc1ccc(-c2csc(-c3ccccc3)n2)cc1O do in these assays?
esBAF inh: 60.4*; ARFGAP1 inh: 8.9; SMARCA2 activ: -2.4; ASAP1 inh: 12.1

Results for COc1ccc(S(=O)(=O)N(C)C[C@@H]2Oc3ccc(NC(=O)Nc4c(C)noc4C)cc3CC(=O)N([C@H](C)CO)C[C@@H]2C)cc1 ?
esBAF inh: 3.0

How did COc1cc(OC)cc(C(=O)/C=C2\Sc3ccccc3N2C)c1 do in these assays?
esBAF inh: 31.2; ARFGAP1 inh: 6.5; SMARCA2 activ: 1.4; ASAP1 inh: -4.8

Results for CC(C)(C)NC(=O)C(=O)N/N=C/c1cccs1 ?
esBAF inh: 45.6*; ARFGAP1 inh: 5.0; SMARCA2 activ: 1.7; ASAP1 inh: -1.8

What do the screens show for `Cc1noc(C)c1NC(=O)Nc1ccc2c(c1)C(=O)N([C@H](C)CO)C[C@H](C)[C@H](CN(C)S(=O)(=O)c1cn(C)cn1)O2`?
esBAF inh: 3.2

How did Cc1ccc(C2NNC(=O)C2NC(=O)c2ccccc2)cc1 (configuration not stated) do in these assays?
esBAF inh: 50.6*; ARFGAP1 inh: -11.1; SMARCA2 activ: 5.2; ASAP1 inh: -21.2

How did CO[C@H]1CC[C@H]2CCN(C)C(=O)[C@H](C)[C@@H](OC)CN(C)C(=O)c3cccc(C#N)c3OC[C@@H]1O2 do in these assays?
esBAF inh: -2.8

What do the screens show for `CCC(=O)N(CC)c1nc(-c2ccc(OC)cc2)cs1`?
esBAF inh: 71.6*; ARFGAP1 inh: -2.5; SMARCA2 activ: -0.4; ASAP1 inh: 4.3

How did C[C@@H]1CN([C@H](C)CO)C(=O)c2cc(N(C)C)ccc2O[C@H]1CN(C)S(=O)(=O)c1cccs1 do in these assays?
esBAF inh: -0.4

What do the screens show for `CCC(=O)Nc1ccc2c(c1)C(=O)N(C)C[C@@H](OC)[C@H](C)CN(C(=O)c1ccncc1)[C@@H](C)CO2`?
esBAF inh: -2.7

Results for O=[N+]([O-])c1ccc(C=NNC(=S)Nc2ccc(F)cc2)cc1 ?
esBAF inh: 13.7; ARFGAP1 inh: 10.0; SMARCA2 activ: -3.3; ASAP1 inh: 5.7

What do the screens show for `CCOC(=O)c1c(C)[nH]c(C(=O)OCc2ccccc2F)c1C`?
esBAF inh: 37.6; ARFGAP1 inh: 3.9; SMARCA2 activ: 7.5; ASAP1 inh: -1.2

How did Cc1ccccc1OCC(=O)Nc1ccc2c(c1)OCCO2 do in these assays?
ARFGAP1 inh: 8.9; SMARCA2 activ: 2.1; ASAP1 inh: 19.2

Results for Cc1cccc(N/N=C/c2ccc(O)c(O)c2O)c1 ?
ARFGAP1 inh: -4.2; SMARCA2 activ: -1.0; ASAP1 inh: 8.4

What do the screens show for `COc1cccc(C(=O)O/N=C(\N)c2ccncc2)c1`?
esBAF inh: 36.9; ARFGAP1 inh: -0.6; SMARCA2 activ: 7.8*; ASAP1 inh: -17.3

What do the screens show for `CCOC(=O)c1c(C)[nH]c(C(=O)COC(=O)C2(C)CC2(Cl)Cl)c1C` (configuration not stated)?
esBAF inh: 76.1*; ARFGAP1 inh: 2.9; SMARCA2 activ: 5.2; ASAP1 inh: 0.2

What do the screens show for `CCOC(=O)c1ccc2nc(NC(C)=O)sc2c1`?
esBAF inh: 47.2*; ARFGAP1 inh: -10.6; SMARCA2 activ: 3.1; ASAP1 inh: -4.2

How did NC(=O)C1CCN(c2nc(-c3ccccc3C(F)(F)F)cs2)CC1 do in these assays?
esBAF inh: 68.0*; ARFGAP1 inh: -4.1; SMARCA2 activ: 2.9; ASAP1 inh: 1.2

What do the screens show for `C[C@@H]1CN([C@@H](C)CO)C(=O)c2cc(NC(=O)Nc3cccc4ccccc34)ccc2O[C@@H](C)CCCCO[C@H]1CN(C)C(=O)CCCN(C)C`?
esBAF inh: 0.5

Results for O=C(C[C@@H]1C[C@H]2c3cc(NC(=O)C4CCOCC4)ccc3O[C@H]2[C@H](CO)O1)NCc1cccc(F)c1 ?
esBAF inh: 3.0

How did C/C(=N\NC(=O)c1ccc(Cn2cc(Br)cn2)o1)c1ccc(NC(=O)c2ccoc2C)cc1 do in these assays?
esBAF inh: 46.8*; ARFGAP1 inh: -0.5; SMARCA2 activ: 5.0; ASAP1 inh: -10.6

Results for C/C=C/c1ccc([C@@H]2[C@@H](CN(C)C(=O)C3CC3)N(C(=O)C3CC3)[C@H]2CO)cc1 ?
esBAF inh: -4.0

High-throughput results (PubChem)
